Common to all, as to format: functional
Experiment [1] has as its system Mus musculus. The experiment in a line: In vivo growth inhibitory activity was measured against murine P388 leukemia cells as Percent increase in life span at the dose of 50.0 mg/kg/day. A digest of the protocol:
(§1)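 Murine P388 leukemia model: 10⁶ tumor cells inoculated ip on day 0. Compound given ip once daily on days 1-4 at the stated dose. Activity was expressed as percent increase in life span relative to untreated controls.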

The test system of another experiment is CCRF-CEM. Nature of the experiment: Inhibitory activity against CCRF-CEM(human leukemic lymphoblastic) cells in culture. The note with it: read-out: ID50 (the source's name). An outline of the steps: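 Human leukemic lymphoblastic CCRF-CEM cells grown in culture with continuous drug exposure for 48 h; growth inhibition measured.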
Experiment [2] concerns Mus musculus. The experiment in a line: In vivo growth inhibitory activity was measured against murine P388 leukemia cells as Percent increase in life span at the dose of 80.0 mg/kg/day. A digest of the protocol: as §1
The subject of experiment [3] is Mus musculus. Nature of the experiment: In vivo growth inhibitory activity was measured against murine P388 leukemia cells as Percent increase in life span at the dose of 40.0 mg/kg/day. An outline of the steps:
as §1

For experiment [4], the system named is Mus musculus. The experiment in a line: In vivo growth inhibitory activity was measured against murine P388 leukemia cells as Percent increase in life span at the dose of 2.0 mg/kg/day. A digest of the protocol: as §1
The test system of experiment [5] is Mus musculus. The experiment in a line: In vivo growth inhibitory activity was measured against murine P388 leukemia cells as Percent increase in life span at the dose of 20.0 mg/kg/day. A digest of the protocol: as §1
For experiment [6], the system named is Mus musculus. Nature of the experiment: In vivo growth inhibitory activity was measured against murine P388 leukemia cells as Percent increase in life span at the dose of 4.0 mg/kg/day. An outline of the steps:
as §1

The subject of experiment [7] is Mus musculus. Nature of the experiment: In vivo growth inhibitory activity was measured against murine P388 leukemia cells as percent increase in life span at the dose of 40.0 mg/kg/day. An outline of the steps:
as §1

Bounds are passed on as bounds.

In turn, `CCCCC(=O)OCC(=O)[C@]1(O)Cc2c(O)c3c(c(O)c2[C@@H](OC2CC(NC(=O)C(F)(F)C(F)(F)C(F)(F)F)C(O)C(C)O2)C1)C(=O)c1c(OC)cccc1C3=O` (stereo partly drawn) returned an increase in life span (ILS) at 50 mg/kg/day in the experiment with Mus musculus [1] of 0%. Also, the IC50 in the experiment on CCRF-CEM was greater than 1140 nM. As to `COc1cccc2c1C(=O)c1c(O)c3c(c(O)c1C2=O)C[C@@](O)(C(C)=O)C[C@@H]3OC1CC(NC(=O)C(F)(F)F)C(O)C(C)O1` (stereo partly drawn), in the experiment on CCRF-CEM, the IC50 turned out to be 270 nM. Moreover, in the experiment with Mus musculus [2], the ILS at 80 mg/kg/day worked out at 83%.

Take `CCCCC(=O)OCC(=O)C1=Cc2c(O)c3c(c(O)c2[C@@H](OC2CC(NC(=O)C(F)(F)C(F)(F)F)C(O)C(C)O2)C1)C(=O)c1c(OC)cccc1C3=O` (stereo partly drawn): the IC50 in the experiment on CCRF-CEM stood at 560 nM.

Take `COc1cccc2c1C(=O)c1c(O)c3c(c(O)c1C2=O)C[C@@](O)(C(C)=O)C[C@@H]3OC1CC(NC(=O)C(F)(F)C(F)(F)C(F)(F)F)C(O)C(C)O1` (stereo partly drawn): in the experiment with CCRF-CEM, the IC50 was greater than 1350 nM. For the same compound, the ILS at 40 mg/kg/day with Mus musculus [3] was determined as 45%. On to `COc1cccc2c1C(=O)c1c(O)c3c(c(O)c1C2=O)C[C@@](O)(C(C)=O)C[C@@H]3O[C@H]1C[C@H](N)[C@H](O)[C@H](C)O1` [DAUNORUBICIN], for which the IC50 with CCRF-CEM stood at 40 nM. This compound showed an increase in lifespan (ILS) at 2 mg/kg/day in the experiment with Mus musculus [4] of 91%. In the experiment on Mus musculus [1], `COc1cccc2c1C(=O)c1c(O)c3c(c(O)c1C2=O)C[C@@](O)(C(=O)CO)C[C@@H]3OC1CC(NC(=O)C(F)(F)C(F)(F)F)C(O)C(C)O1` (stereo partly drawn) came in with an increase in life span (ILS) at 50 mg/kg/day of 372%. The IC50 in the experiment on CCRF-CEM was 410 nM. As to `CCCCC(=O)OCC(=O)[C@]1(O)Cc2c(O)c3c(c(O)c2[C@@H](OC2CC(NC(=O)C(F)(F)F)C(O)C(C)O2)C1)C(=O)c1c(OC)cccc1C3=O` (stereo partly drawn), the IC50 in the experiment with CCRF-CEM is 240 nM. This compound gave an ILS at 40 mg/kg/day in the experiment on Mus musculus [3] of 429%. With `COc1cccc2c1C(=O)c1c(O)c3c(c(O)c1C2=O)C=C(C(C)=O)C[C@@H]3OC1CC(NC(=O)C(F)(F)C(F)(F)C(F)(F)F)C(O)C(C)O1` (stereo partly drawn), in the experiment on CCRF-CEM, the IC50 was greater than 13800 nM. `COc1cccc2c1C(=O)c1c(O)c3c(c(O)c1C2=O)C[C@@](O)(C(=O)CO)C[C@@H]3OC1CC(NC(=O)C(F)(F)C(F)(F)C(F)(F)F)C(O)C(C)O1` (stereo partly drawn): the increase in lifespan (ILS) at 50 mg/kg/day with Mus musculus [1] worked out at 54%. In the experiment on CCRF-CEM, the IC50 came to 1490 nM.

For `CCCCC(=O)OCC(=O)C1=Cc2c(O)c3c(c(O)c2[C@@H](OC2CC(NC(=O)C(F)(F)C(F)(F)C(F)(F)F)C(O)C(C)O2)C1)C(=O)c1c(OC)cccc1C3=O` (stereo partly drawn), the IC50 with CCRF-CEM turned out to be 2310 nM. As for `COc1cccc2c1C(=O)c1c(O)c3c(c(O)c1C2=O)C[C@@](O)(C(=O)CO)C[C@@H]3OC1CC(NC(=O)C(F)(F)F)C(O)C(C)O1` (stereo partly drawn), in the experiment with Mus musculus [5], the increase in lifespan (ILS) at 20 mg/kg/day was found to be 481%. The IC50 in the experiment with CCRF-CEM was found to be 230 nM.

Regarding `COc1cccc2c1C(=O)c1c(O)c3c(c(O)c1C2=O)C=C(C(C)=O)C[C@@H]3OC1CC(NC(=O)C(F)(F)C(F)(F)F)C(O)C(C)O1` (stereo partly drawn), the IC50 with CCRF-CEM turned out to be 500 nM. `CCCCC(=O)OCC(=O)[C@]1(O)Cc2c(O)c3c(c(O)c2[C@@H](OC2CC(NC(=O)C(F)(F)C(F)(F)F)C(O)C(C)O2)C1)C(=O)c1c(OC)cccc1C3=O` (stereo partly drawn) had an ILS at 50 mg/kg/day with Mus musculus [1] of 0%. The IC50 in the experiment with CCRF-CEM was found to be 1180 nM. As for `COc1cccc2c1C(=O)c1c(O)c3c(c(O)c1C2=O)C[C@@](O)(C(=O)CO)C[C@@H]3O[C@H]1C[C@H](N)[C@H](O)[C@H](C)O1` [DOXORUBICIN], the IC50 in the experiment on CCRF-CEM was determined as 66 nM. Moreover, the ILS at 4 mg/kg/day with Mus musculus [6] was 132%. `COc1cccc2c1C(=O)c1c(O)c3c(c(O)c1C2=O)C=C(C(C)=O)C[C@@H]3OC1CC(NC(=O)C(F)(F)F)C(O)C(C)O1` (stereo partly drawn) gave an ILS at 40 mg/kg/day in the experiment with Mus musculus [3] of 45%. As to `COc1cccc2c1C(=O)c1c(O)c3c(c(O)c1C2=O)C=C(C(=O)CO)C[C@@H]3OC1CC(NC(=O)C(F)(F)C(F)(F)F)C(O)C(C)O1` (stereo partly drawn), the IC50 with CCRF-CEM came to 8410 nM. Still for that read-out and setting: then `COc1cccc2c1C(=O)c1c(O)c3c(c(O)c1C2=O)C=C(C(=O)CO)C[C@@H]3OC1CC(NC(=O)C(F)(F)C(F)(F)C(F)(F)F)C(O)C(C)O1` (stereo partly drawn), with 7300 nM. In turn, `COc1cccc2c1C(=O)c1c(O)c3c(c(O)c1C2=O)C[C@@](O)(C(C)=O)C[C@@H]3OC1CC(NC(=O)C(F)(F)C(F)(F)F)C(O)C(C)O1` (stereo partly drawn) returned an increase in life span (ILS) at 50 mg/kg/day in the experiment with Mus musculus [1] of 27%. The IC50 with CCRF-CEM stood at 1010 nM. With `CCCCC(=O)OCC(=O)C1=Cc2c(O)c3c(c(O)c2[C@@H](OC2CC(NC(=O)C(F)(F)F)C(O)C(C)O2)C1)C(=O)c1c(OC)cccc1C3=O` (stereo partly drawn), the IC50 in the experiment with CCRF-CEM is 1190 nM. In addition, in the experiment on Mus musculus [3], the increase in life span (ILS) at 40 mg/kg/day is 27%. In turn, `COc1cccc2c1C(=O)c1c(O)c3c(c(O)c1C2=O)C=C(C(=O)CO)C[C@@H]3OC1CC(NC(=O)C(F)(F)F)C(O)C(C)O1` (stereo partly drawn) returned an increase in life span (ILS) at 40 mg/kg/day with Mus musculus [7] of 63%. Moreover, the IC50 with CCRF-CEM came out at 5790 nM.

Usually ILS stands for the gain in survival time of treated over control animals, in per cent.

For the origin of these results see ChEMBL document CHEMBL1122143, “Adriamycin analogues. Preparation and biological evaluation of some N-perfluoroacyl analogues of daunorubicin, adriamycin, and N-(trifluoroacetyl)adriamycin 14-valerate and their 9,10-anhydro derivatives” (1982).
